# Laboratory results as given in ChEMBL document CHEMBL1817668, “Synthesis of 6-[¹⁸F]fluoro-PBR28, a novel radiotracer for imaging the TSPO 18 kDa with PET” (Bioorg Med Chem Lett, 2011).
# Activity calls are given as the source filed them. The rule behind the calls is not given here.
# Columns and labels:
# Rattus norvegicus [1] = species: Rattus norvegicus; assay: Ex vivo binding affinity to TSPO in AMPA lesioned rat assessed as increase in ipsi to contralateral ratio by auto radiography; format: functional, organism-based
# Translocator protein [2] = target: T1, Translocator protein (Rattus norvegicus, UniProt P16257); assay: Displacement of [3H]PK11195 from TSPO in rat kidney mitochondrial fraction; format: tissue-based
# Translocator protein [3] = target: Translocator protein (Homo sapiens, UniProt P30536); assay: Displacement of [3H]PK11195 from TSPO in human HEK293 mitochondrial fraction
# Translocator protein [4] = target: T1, Translocator protein; assay: Displacement of [3H]PK11195 from TSPO in rat heart membrane homogenate; format: cell membranes
# C6 = assay: Induction of pregnenolone synthesis in rat C6 cells at 40 uM after 2 hrs by ELISA relative to control; format: functional
# Procedure, shortened: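 Rat C6 glioma cells were exposed to ligand at 40 μM. Released pregnenolone was measured by competitive ELISA and expressed as % above control. Mean ± SEM of at least three independent experiments.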
# Rattus norvegicus [5] = species: Rattus norvegicus; assay: Displacement of [3H]Flunitrazepam from CBR in rat cerebral cortex at 0.1 uM; format: tissue-based
# Procedure, shortened: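 Competition binding against [3H]flunitrazepam, a reference central benzodiazepine receptor ligand, in a rat cerebral cortex homogenate screen. […]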
# Striatum [6] = assay: Drug uptake in AMPA lesioned rat striatum after 1-2 mins post injection; format: ADME, tissue-based; conditions: in vivo
# [7] = Octanol-buffer partition coefficient, log D of the compound at pH 7.4 by shake flask method; format: physicochemical
# Procedure, shortened: (§1)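 Shake-flask partition of the [18F]-labelled radioligand. Log D7.4 was measured between n-octanol and buffer pH 7.4, and log P between n-octanol and water.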
# Striatum [8] = assay: Drug uptake in rat striatum after 1-2 mins post injection; format: ADME, tissue-based; conditions: in vivo
# [9] = Octanol-water partition coefficient, log P of the compound by shake flask method; format: physicochemical; procedure, shortened: as §1
# Brain = assay: Ratio of drug uptake in ipsi to contralateral side of AMPA lesioned rat brain after 60 mins post injection; format: ADME, tissue-based; conditions: in vivo, 1 h
# Procedure, shortened: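 MicroPET imaging of rats with AMPA-induced brain lesions after injection of the fluorine-18-labelled radiotracer. Uptake in the lesioned (ipsilateral) striatal area is compared with the corresponding area of the intact contralateral hemisphere at 60 min post-injection. Time-activity curves are followed for lesioned and non-lesioned striatum over the scan.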
# T1 sequence (P16257 whole entry, looked up): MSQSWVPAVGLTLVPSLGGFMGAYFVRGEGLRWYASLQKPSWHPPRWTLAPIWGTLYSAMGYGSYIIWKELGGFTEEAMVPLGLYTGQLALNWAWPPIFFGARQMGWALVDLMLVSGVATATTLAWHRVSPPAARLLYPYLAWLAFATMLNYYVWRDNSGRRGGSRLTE
# Chain of Translocator protein (Homo sapiens, UniProt P30536) (P30536 whole entry): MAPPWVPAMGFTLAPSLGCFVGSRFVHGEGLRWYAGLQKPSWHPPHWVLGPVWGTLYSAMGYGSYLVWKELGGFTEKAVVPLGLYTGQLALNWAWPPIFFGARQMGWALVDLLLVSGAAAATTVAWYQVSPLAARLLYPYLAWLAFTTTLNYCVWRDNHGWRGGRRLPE
SMILES,Activity (Rattus norvegicus [1]),Activity (C6) [%],Drug uptake (Striatum [6]),Drug uptake (Striatum [8]),further results
COc1ccccc1CN(C(C)=O)c1cnc(F)cc1Oc1ccccc1,inactive,16.45,–,–,Activity (Rattus norvegicus [1]; tested as the 18F-labelled form): Active; Ki (Translocator protein [2]): 3.9 nM; Ki (Translocator protein [3]): 1.19 nM; Ki (Translocator protein [4]): 0.44 nM; Activity (Rattus norvegicus [5]): < 10%
CCOC(=O)c1ncn2c1CN(C)C(=O)c1cc(F)ccc1-2,Active,–,–,–,–
COc1ccccc1CN(C(C)=O)c1cnc([18F])cc1Oc1ccccc1,–,–,Active,Active,logD [7]: 2.82; logP [9]: 2.77; Ratio (Brain): 2.2
CCC(C)N([11CH3])C(=O)c1cc2ccccc2c(-c2ccccc2Cl)n1 (configuration not stated),–,–,Active,Active,–
CCC(C)N(C)C(=O)c1cc2ccccc2c(-c2ccccc2Cl)n1 (configuration not stated) [PK-11195],inactive,37,–,–,–
